Bounds are passed on as bounds.

The values that follow come from ChEMBL document CHEMBL3994667, “Small Molecule Lysyl Oxidase-like 2 (LOXL2) Inhibitors: The Identification of an Inhibitor Selective for LOXL2 over LOX” (ACS Med Chem Lett, 2017).

The target in data set [1] is Cytochrome P450 2D6 (Homo sapiens, UniProt P10635). As to the kind of experiment: Inhibition of CYP2D6 (unknown origin). Format: ADME.
The target of data set [2] is T1, Lysyl oxidase homolog 2 (Homo sapiens, UniProt Q9Y4K0).
T1 sequence (Q9Y4K0 whole entry): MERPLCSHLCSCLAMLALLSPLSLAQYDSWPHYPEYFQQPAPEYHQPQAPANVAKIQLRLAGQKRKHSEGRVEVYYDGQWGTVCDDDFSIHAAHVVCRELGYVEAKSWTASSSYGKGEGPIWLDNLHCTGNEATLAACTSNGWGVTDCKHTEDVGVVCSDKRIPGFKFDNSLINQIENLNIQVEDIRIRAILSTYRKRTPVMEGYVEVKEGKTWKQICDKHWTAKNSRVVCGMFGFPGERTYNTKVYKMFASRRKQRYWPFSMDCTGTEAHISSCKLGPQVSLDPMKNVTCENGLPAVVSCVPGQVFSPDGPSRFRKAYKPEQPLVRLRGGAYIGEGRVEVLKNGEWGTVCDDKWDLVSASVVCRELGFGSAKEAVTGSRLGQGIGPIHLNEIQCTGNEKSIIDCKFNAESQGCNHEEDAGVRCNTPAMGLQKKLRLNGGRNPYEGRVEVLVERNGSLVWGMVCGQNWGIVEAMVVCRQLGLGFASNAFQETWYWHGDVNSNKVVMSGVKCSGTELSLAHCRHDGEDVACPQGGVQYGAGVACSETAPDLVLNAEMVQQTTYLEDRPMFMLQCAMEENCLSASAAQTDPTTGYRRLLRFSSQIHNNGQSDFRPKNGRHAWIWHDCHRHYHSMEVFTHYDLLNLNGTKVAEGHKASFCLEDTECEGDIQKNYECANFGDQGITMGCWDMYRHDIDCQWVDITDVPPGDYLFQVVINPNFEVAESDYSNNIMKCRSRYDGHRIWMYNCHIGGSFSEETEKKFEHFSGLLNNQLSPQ
As to the kind of experiment: Inhibition of full length recombinant human LOXL2 expressed in CHO cells assessed as reduction in H2O2 production using DAP as substrate preincubated for 2 hrs followed by substrate addition measured every 2 minutes for 50 minutes in presence of BSA by Amplex red dye based fluorescence assay. In outline:
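Serum-free concentrated conditioned medium from CHO cells stably expressing human LOXL2, supplemented with BSA. Compounds preincubated for 2 h (the screening preincubation time). Substrate was 1,5-diaminopentane, and the H2O2 formed was detected with Amplex Red. IC50 given as geometric mean x/÷ geometric SD over N determinations.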

Data set [3] addresses T1, Lysyl oxidase homolog 2. Description: Inhibition of full length recombinant human LOXL2 expressed in CHO cells spiked into human whole blood assessed as reduction in H2O2 production using DAP as substrate preincubated for 2 followed by substrate addition measured every 90 secs for 45 mins by Amplex red dye based fluorescence assay. Format: cell-based. In outline:
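Human recombinant LOXL2 spiked into human whole blood. Oxidative deamination of 1,5-diaminopentane measured as H2O2 with Amplex Red. IC50 expressed as geometric mean x/÷ geometric SD with N.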

For data set [4], the target named is Cytochrome P450 3A4 (Homo sapiens, UniProt P08684). As to the kind of experiment: Inhibition of CYP3A4 (unknown origin). The format is ADME.
Chain of Cytochrome P450 3A4 (P08684 whole entry): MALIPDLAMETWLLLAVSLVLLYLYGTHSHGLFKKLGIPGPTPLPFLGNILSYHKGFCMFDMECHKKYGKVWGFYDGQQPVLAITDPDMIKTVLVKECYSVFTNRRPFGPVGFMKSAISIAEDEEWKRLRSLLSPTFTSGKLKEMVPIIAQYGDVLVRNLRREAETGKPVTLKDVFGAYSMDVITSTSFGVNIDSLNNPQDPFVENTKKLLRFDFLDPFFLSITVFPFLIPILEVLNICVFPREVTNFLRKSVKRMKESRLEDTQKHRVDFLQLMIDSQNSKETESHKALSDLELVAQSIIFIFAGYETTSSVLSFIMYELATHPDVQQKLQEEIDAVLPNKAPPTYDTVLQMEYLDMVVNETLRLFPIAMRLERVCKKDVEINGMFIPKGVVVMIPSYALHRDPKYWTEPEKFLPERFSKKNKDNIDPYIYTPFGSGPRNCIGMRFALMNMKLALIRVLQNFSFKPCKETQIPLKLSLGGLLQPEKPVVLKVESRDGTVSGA
The target of data set [5] is T2, Amine oxidase [flavin-containing] B (Homo sapiens, UniProt P27338).
T2 sequence (P27338 whole entry): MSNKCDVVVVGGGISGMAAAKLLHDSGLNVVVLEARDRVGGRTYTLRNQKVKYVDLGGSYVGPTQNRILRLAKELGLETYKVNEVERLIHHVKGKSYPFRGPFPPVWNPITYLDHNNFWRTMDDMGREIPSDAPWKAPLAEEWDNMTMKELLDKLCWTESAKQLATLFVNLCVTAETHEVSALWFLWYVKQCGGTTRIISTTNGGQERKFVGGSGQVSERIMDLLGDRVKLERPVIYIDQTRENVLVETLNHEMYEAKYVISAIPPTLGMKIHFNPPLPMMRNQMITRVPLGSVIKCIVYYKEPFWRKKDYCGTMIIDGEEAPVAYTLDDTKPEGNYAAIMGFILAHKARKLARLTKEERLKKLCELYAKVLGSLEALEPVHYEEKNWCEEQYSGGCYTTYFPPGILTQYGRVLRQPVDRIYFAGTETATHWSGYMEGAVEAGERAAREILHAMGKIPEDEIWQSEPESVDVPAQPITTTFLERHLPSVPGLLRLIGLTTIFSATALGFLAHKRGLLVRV
As to the kind of experiment: Inhibition of recombinant human MAO-B at 30 uM using benzylamine as substrate preincubated for 2 hrs followed by substrate addition measured every 30 secs for 10 minutes by Amplex red dye based fluorescence assay.

The target of data set [6] is T3, Lysyl oxidase homolog 2 (Mus musculus, UniProt P58022).
T3 sequence (P58022 whole entry): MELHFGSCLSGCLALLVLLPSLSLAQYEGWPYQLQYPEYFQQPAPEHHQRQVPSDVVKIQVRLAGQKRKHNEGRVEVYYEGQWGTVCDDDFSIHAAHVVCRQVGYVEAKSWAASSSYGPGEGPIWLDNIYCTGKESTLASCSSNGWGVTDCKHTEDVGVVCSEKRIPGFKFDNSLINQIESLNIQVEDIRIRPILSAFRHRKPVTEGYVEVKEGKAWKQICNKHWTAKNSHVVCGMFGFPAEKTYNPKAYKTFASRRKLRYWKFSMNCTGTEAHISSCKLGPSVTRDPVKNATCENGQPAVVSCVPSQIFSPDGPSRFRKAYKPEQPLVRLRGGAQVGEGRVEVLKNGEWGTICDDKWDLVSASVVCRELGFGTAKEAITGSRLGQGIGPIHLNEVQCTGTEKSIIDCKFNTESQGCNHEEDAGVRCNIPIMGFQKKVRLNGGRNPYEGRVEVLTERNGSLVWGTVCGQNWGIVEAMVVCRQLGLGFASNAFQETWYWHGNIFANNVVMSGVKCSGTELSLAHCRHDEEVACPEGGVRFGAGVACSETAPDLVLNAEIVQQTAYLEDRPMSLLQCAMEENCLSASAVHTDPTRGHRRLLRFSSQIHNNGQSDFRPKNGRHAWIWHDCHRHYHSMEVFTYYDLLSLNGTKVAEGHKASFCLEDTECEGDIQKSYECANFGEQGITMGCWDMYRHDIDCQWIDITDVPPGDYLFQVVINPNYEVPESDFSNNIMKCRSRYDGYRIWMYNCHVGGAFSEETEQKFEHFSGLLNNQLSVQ
As to the kind of experiment: Inhibition of full length recombinant mouse LOXL2 expressed in CHO cells assessed as reduction in H2O2 production using DAP as substrate preincubated for 2 hrs followed by substrate addition measured every 2 minutes for 50 minutes in presence of BSA by Amplex red dye based fluorescence assay. The format is cell-based. In outline: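 Rodent LOXL2 is tested under the same conditions as the BSA-supplemented assay: conditioned media plus BSA, with DAP as substrate and Amplex Red detection of H2O2. Species are mouse and rat. IC50 is the geometric mean x/÷ geometric standard deviation from 3 determinations.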

Chain of Cytochrome P450 2D6 (P10635 whole entry): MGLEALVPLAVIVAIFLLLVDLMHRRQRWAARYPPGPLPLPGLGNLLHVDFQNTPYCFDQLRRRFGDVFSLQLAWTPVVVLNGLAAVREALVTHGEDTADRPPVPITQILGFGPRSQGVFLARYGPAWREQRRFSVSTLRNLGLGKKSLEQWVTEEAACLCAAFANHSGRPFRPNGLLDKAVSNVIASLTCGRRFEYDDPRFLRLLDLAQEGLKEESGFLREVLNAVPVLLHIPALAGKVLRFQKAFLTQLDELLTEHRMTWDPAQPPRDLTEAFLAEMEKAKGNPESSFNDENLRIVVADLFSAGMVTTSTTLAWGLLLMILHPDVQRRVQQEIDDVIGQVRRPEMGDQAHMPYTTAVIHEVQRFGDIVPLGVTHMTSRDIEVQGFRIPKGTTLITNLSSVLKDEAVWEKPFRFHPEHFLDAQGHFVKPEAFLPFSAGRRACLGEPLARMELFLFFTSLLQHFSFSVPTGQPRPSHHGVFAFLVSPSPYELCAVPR

As for `NCc1ccnc(Cl)c1`, the half-maximal inhibitory concentration (IC50) is more than 30000 nM in data set [1]; 190 nM in data set [2]; 1450 nM in data set [3]; more than 30000 nM in data set [4]; 227 nM in data set [6]. The “inhibition (INH)” value in data set [5] is on record as “Not Active”.
